Source: ChEMBL document CHEMBL1143625, “Bisphosphonate inhibitors of Toxoplasma gondi growth: in vitro, QSAR, and in vivo investigations” (J Med Chem, 2005)

How the values were obtained:
HFF [1] = assay: Inhibitory concentration against the growth of Toxoplasma gondii overexpressing FPPS enzyme in human foreskin fibroblast monolayer cells; (control = 2.5 uM, experiment 2); format: functional, cell-based
Method in brief: (§1)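 FPPS-overexpressing T. gondii line: 2F clone tachyzoites (beta-galactosidase) electroporated with 50 µg ptubTgFPPS-FLAG/sagCAT. Stable lines were selected with 20 µM chloramphenicol and cloned by limiting dilution, giving 4-5-fold more FPPS by Western blot. Assay: compounds serially diluted in medium on confluent HFF; 10^4 tachyzoites/mL (filtered 3 µm, needle-passed); 48 h at 37 °C. Lysis, then CPRG read at 570 nm; IC50 from rectangular hyperbolic fit of % inhibition.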

HFF [2] = assay: Inhibitory concentration against the growth of Toxoplasma gondii overexpressing FPPS enzyme in human foreskin fibroblast monolayer cells; (control = 2.2 uM, experiment 1); format: functional, cell-based; method in brief: as §1
[3] = In vitro inhibitory concentration against the growth of Toxoplasma gondii in human foreskin fibroblast monolayer cells (HFF cells); format: functional, cell-based
Method in brief: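 T. gondii 2F clone tachyzoites expressing β-galactosidase, kept in HFF in DMEM with 10% FBS, 2 mM glutamine and 1 mM pyruvate. Confluent HFF monolayers were given serially diluted drug in medium, then 10^4 filtered, needle-passed tachyzoites/mL, and held 48 h at 37 °C. Cells were lysed at 50 °C, and CPRG turnover was read at 570 nm. IC50 came from a hyperbolic fit of % inhibition against concentration.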

HFF [4] = assay: Inhibitory concentration against the growth of Toxoplasma gondii overexpressing FPPS enzyme in human foreskin fibroblast monolayer cells; (control = 2.4 uM, experiment 3); format: functional, cell-based; method in brief: as §1
[5] = Therapeutic index (TI) value as ratio of lethal dose (LD50) to the inhibitory concentration (IC50); format: cell-based; details: human, KB cells; read-out: TI
KB = assay: Lethal dose required to inhibit the growth of human KB (nasopharyngeal carcinoma) cell line; format: functional; details: read-out: LD50 (the source's name)
HFF [6] = assay: Inhibitory concentration against the growth of Toxoplasma gondii overexpressing FPPS enzyme in human foreskin fibroblast monolayer cells; (control = 0.30 uM, experiment 2); format: functional, cell-based; method in brief: as §1
HFF [7] = assay: Inhibitory concentration against the growth of Toxoplasma gondii overexpressing FPPS enzyme in human foreskin fibroblast monolayer cells; (control = 0.28 uM, experiment 3); format: functional, cell-based; method in brief: as §1
HFF [8] = assay: Inhibitory concentration against the growth of Toxoplasma gondii overexpressing FPPS enzyme in human foreskin fibroblast monolayer cells; (control = 0.12 uM, experiment 1); format: functional, cell-based; method in brief: as §1
HFF [9] = assay: Inhibitory concentration against the growth of Toxoplasma gondii overexpressing FPPS enzyme in human foreskin fibroblast monolayer cells; (control = 0.15 uM, experiment 2); format: functional, cell-based; method in brief: as §1
HFF [10] = assay: Inhibitory concentration against the growth of Toxoplasma gondii overexpressing FPPS enzyme in human foreskin fibroblast monolayer cells; (control = 0.62 uM, experiment 1); format: functional, cell-based; method in brief: as §1
HFF [11] = assay: Inhibitory concentration against the growth of Toxoplasma gondii overexpressing FPPS enzyme in human foreskin fibroblast monolayer cells; (control = 0.55 uM, experiment 3); format: functional, cell-based; method in brief: as §1
HFF [12] = assay: Inhibitory concentration against the growth of Toxoplasma gondii overexpressing FPPS enzyme in human foreskin fibroblast monolayer cells; (control = 0.29 uM); format: functional, cell-based; method in brief: as §1
HFF [13] = assay: Inhibitory concentration against the growth of Toxoplasma gondii overexpressing FPPS enzyme in human foreskin fibroblast monolayer cells; (control = 0.60 uM, experiment 1); format: functional, cell-based; method in brief: as §1
HFF [14] = assay: Inhibitory concentration against the growth of Toxoplasma gondii overexpressing FPPS enzyme in human foreskin fibroblast monolayer cells; (control = 1.1 uM, experiment 2); format: functional, cell-based; method in brief: as §1
HFF [15] = assay: Inhibitory concentration against the growth of Toxoplasma gondii overexpressing FPPS enzyme in human foreskin fibroblast monolayer cells; (control = 0.79 uM, experiment 3); format: functional, cell-based; method in brief: as §1

Row | Structure (SMILES) | IC50 [3] [µM] | selectivity ratio [5] | CC50 (KB) [µM] | other results
1 | CCCCCCCCC(O)(P(=O)(O)O)P(=O)(O)O | 2.38 |  |  | IC50 (HFF [1]): 5.8 µM; IC50 (HFF [2]): 3.3 µM; IC50 (HFF [4]): 5.8 µM
2 | O=P(O)(O)C(Nc1ccnc(O)c1)P(=O)(O)O | 17.4 | 14.8 | 257 | 
3 | O=P(O)(O)C(O)(CC1=NC=NC1)P(=O)(O)O | 6.7 | 6.12 | 41 | 
4 | O=P(O)(O)C(Sc1ccccn1)P(=O)(O)O | 51.2 |  |  | 
5 | O=[N+]([O-])c1cccc(CC(O)(P(=O)(O)O)P(=O)(O)O)c1 | 47.9 |  |  | 
6 | Cc1cccc(CC(O)(P(=O)(O)O)P(=O)(O)O)c1 | 36.4 |  |  | 
7 | O=P(O)(O)C(Nc1cccc(Cc2ccccc2)c1)P(=O)(O)O | 56.2 |  |  | 
8 | O=P(O)(O)C(O)(Cc1cccc2ccccc12)P(=O)(O)O | 68.8 |  |  | 
9 | C[C@H](NC(P(=O)(O)O)P(=O)(O)O)c1cccc2ccccc12 | 55.1 |  |  | 
10 | CCc1cccc(NC(P(=O)(O)O)P(=O)(O)O)n1 | 218 |  |  | 
11 | O=P(O)(O)C(O)(Cn1cnc2ccccc21)P(=O)(O)O | 4.5 |  |  | 
12 | CCC(C)NC(P(=O)(O)O)P(=O)(O)O (stereo not drawn) | 164 |  |  | 
13 | O=P(O)(O)C(Nc1nccc2ccccc12)P(=O)(O)O | 20.9 | 32.2 | 673 | 
14 | O=P(O)(O)C(Nc1ccccn1)P(=O)(O)O | 44.6 | 10.4 | 465 | 
15 | Cc1csc(NC(P(=O)(O)O)P(=O)(O)O)n1 | 30.9 |  |  | 
16 | O=P(O)(O)C(O)(CCc1cccnc1)P(=O)(O)O | 147 | > 5.46 | > 804 | 
17 | CCCCCCCC(O)(P(=O)(O)O)P(=O)(O)O | 13.8 | 21.9 | 302 | 
18 | NCCCCC(O)(P(=O)(O)O)P(=O)(O)O | 126 | 0.72 | 91 | 
19 | CCCCCCCCCCC(O)(P(=O)(O)O)P(=O)(O)O | 0.28 | > 2950 | > 826 | IC50 (HFF [6]): 1200 nM; IC50 (HFF [7]): 1700 nM; IC50 (HFF [8]): 1100 nM
20 | CCCCC(O)(P(=O)(O)O)P(=O)(O)O | 150 | > 6.95 | > 1040 | 
21 | O=P(O)(O)C(Nc1cccnc1)P(=O)(O)O | 42 | 18.6 | 782 | 

Row | Structure (SMILES) | IC50 [3] [µM] | selectivity ratio [5] | CC50 (KB) [µM] | other results
22 | CC(C)(C)c1cccc(NC(P(=O)(O)O)P(=O)(O)O)c1 | 157 |  |  | 
23 | CC1CCCCN1C(P(=O)(O)O)P(=O)(O)O (stereo not drawn) | 132 |  |  | 
24 | CC(C)c1cccc(NC(P(=O)(O)O)P(=O)(O)O)c1 | 160 |  |  | 
25 | CN(Cc1ccccc1)C(P(=O)(O)O)P(=O)(O)O | 76.7 |  |  | 
26 | Cc1ccnc(N(Cc2ccccc2)C(P(=O)(O)O)P(=O)(O)O)c1 | 226 |  |  | 
27 | C[C@@H](NC(P(=O)(O)O)P(=O)(O)O)c1cccc2ccccc12 | 63.2 |  |  | 
28 | Nc1ccc(CC(O)(P(=O)(O)O)P(=O)(O)O)cc1 | 80.3 | 2.71 | 218 | 
29 | O=P(O)(O)C(O)(Cc1ccccn1)P(=O)(O)O | 8.11 | 1.71 | 13.9 | 
30 | O=P(O)(O)C(N1CCCCC1)P(=O)(O)O | 51.2 | > 21.9 | > 1120 | 
31 | Cc1cc(C)nc(NC(P(=O)(O)O)P(=O)(O)O)c1 | 235 | 2.7 | 633 | 
32 | CCCCCCCCCC(O)(P(=O)(O)O)P(=O)(O)O | 0.55 | > 1620 | > 892 | IC50 (HFF [9]): 570 nM; IC50 (HFF [10]): 1900 nM; IC50 (HFF [11]): 1700 nM
33 | Cc1cccnc1NC(P(=O)(O)O)P(=O)(O)O | 44.5 | 4.02 | 179 | 
34 | CCCCCCC(O)(P(=O)(O)O)P(=O)(O)O | 25.3 | 4.23 | 107 | 
35 | O=P(O)(O)C(O)(CSc1ccncc1)P(=O)(O)O | 72.5 | > 10.3 | > 746 | 
36 | Cc1ccnc(NC(P(=O)(O)O)P(=O)(O)O)c1 | 59 | 2.32 | 137 | 
37 | O=P(O)(O)C(O)(Cc1ccncc1)P(=O)(O)O | 3.5 | 48.9 | 171 | 
38 | CCC(C)CNC(P(=O)(O)O)P(=O)(O)O (stereo not drawn) | 36.6 | 10.8 | 394 | 
39 | O=P(O)(O)C(O)(Cc1ccccc1)P(=O)(O)O | 90.2 | > 10.3 | > 931 | 
40 | O=P(O)(O)C(Nc1ccc(Cl)cc1Cl)P(=O)(O)O [2,4-DICHLOROPHENYLAMINOMETHYLENEBISPHOSPHONIC ACID] | 154 |  |  | 
41 | CCCCN(CC)C(P(=O)(O)O)P(=O)(O)O [(BUTYL(ETHYL)AMINO)METHYLENEDIPHOSPHONIC ACID] | 132 | > 7.99 | > 1060 | 
42 | CCCCNC(P(=O)(O)O)P(=O)(O)O [(BUTYLAMINO)METHYLENEDIPHOSPHONIC ACID] | 76.1 | 2.78 | 212 | 

Row | Structure (SMILES) | IC50 [3] [µM] | selectivity ratio [5] | CC50 (KB) [µM] | other results
43 | O=P(O)(O)C(NC1CCC1)P(=O)(O)O [(CYCLOBUTYLAMINO)METHYLENEDIPHOSPHONIC ACID] | 121 | 2.15 | 260 | 
44 | O=P(O)(O)C(NC1CCCCCCC1)P(=O)(O)O [(CYCLOOCTYLAMINO)METHYLENEDIPHOSPHONIC ACID] | 43.2 | 8.19 | 354 | 
45 | O=P(O)(O)C(NC1CCCC1)P(=O)(O)O [(CYCLOPENTYLAMINO)METHYLENEDIPHOSPHONIC ACID] | 68.4 | 9.19 | 629 | 
46 | O=P(O)(O)C(NC1CC1)P(=O)(O)O [(CYCLOPROPYLAMINO)METHYLENEDIPHOSPHONIC ACID] | 23.1 | 10.7 | 246 | 
47 | O=P(O)(O)C(N(C1CCCCC1)C1CCCCC1)P(=O)(O)O [(DICYCLOHEXYLAMINO)METHYLENEDIPHOSPHONIC ACID] | 42.1 | > 20.1 | > 844 | 
48 | CC(C)CCNC(P(=O)(O)O)P(=O)(O)O [(ISOPENTYLAMINO)METHYLENEDIPHOSPHONIC ACID] | 135 | 3.56 | 480 | 
49 | CCCCCCCCCNC(P(=O)(O)O)P(=O)(O)O [(NONYLAMINO)METHYLENEDIPHOSPHONIC ACID] | 8.89 | > 103 | > 919 | 
50 | CCCNC(P(=O)(O)O)P(=O)(O)O [(PROPYLAMINO)METHYLENEDIPHOSPHONIC ACID] | 69.2 | 7.21 | 499 | 
51 | NCCCC(O)(P(=O)(O)O)P(=O)(O)O [ALENDRONIC ACID] | 109 |  |  | 
52 | O=C1C(O)=C([C@H]2CC[C@H](c3ccc(Cl)cc3)CC2)C(=O)c2ccccc21 [ATOVAQUONE] |  |  |  | IC50 (HFF [12]): 280 nM
53 | CCCCCN(C)CCC(O)(P(=O)(O)O)P(=O)(O)O [IBANDRONIC ACID] | 54.9 | 0.19 | 10.4 | 
54 | O=P(O)(O)C(NC1CCCCCC1)P(=O)(O)O [INCADRONIC ACID] | 39.6 | 4.19 | 166 | 
55 | O=P(O)(O)C(O)(Cc1cnc2ccccn12)P(=O)(O)O [MINODRONIC ACID] | 1.88 |  |  | 
56 | O=P(O)(O)C(N1CCCCCC1)P(=O)(O)O [N-(HEXAMETHYLENEIMINO)METHYLENEBISPHOSPHONIC ACID] | 89.8 | > 12.2 | > 1100 | 
57 | NCCCCCC(O)(P(=O)(O)O)P(=O)(O)O [NERIDRONIC ACID] | 59.7 | 11.4 | 680 | 
58 | NCCC(O)(P(=O)(O)O)P(=O)(O)O [PAMIDRONIC ACID] | 38 | 4.11 | 156 | 
59 | O=P(O)(O)C(O)(Cc1cccnc1)P(=O)(O)O [RISEDRONIC ACID] | 2.4 | 106 | 255 | 
60 | O=P(O)(O)C(N1CCSCC1)P(=O)(O)O [THIOMORPHOLINOMETHYLENEDIPHOSPHONIC ACID] | 161 | > 6.73 | > 1080 | 
61 | O=P(O)(O)C(O)(Cn1ccnc1)P(=O)(O)O [ZOLEDRONIC ACID] | 0.79 | 80.9 | 63.7 | IC50 (HFF [13]): 7.8 µM; IC50 (HFF [14]): 8.3 µM; IC50 (HFF [15]): 7.8 µM
